In ChEMBL document CHEMBL5096186, “Design, Synthesis, and Biological Evaluation of Novel Pyrimido[4,5-b]indole Derivatives Against Gram-Negative Multidrug-Resistant Pathogens” (J Med Chem, 2021):
Values after ≈ are worked out from the molar mass of the structure shown.

Tests used:
[1] = Metabolic stability in rat liver microsome assessed as elimination half life at 0.1 uM in presence of NADPH incubated upto 60 mins by LC-MS/MS analysis; format: ADME; settings: liver microsomes, read-out: beta t1/2
In short: (§1)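 Compound at 0.1 μM final, in 0.01% DMSO with 0.005% BSA. Incubated with rat or human liver microsomes at 0.33 mg/mL in 0.1 M Tris-HCl, pH 7.4, with 5 mM MgCl₂ and 1 mM NADPH, at 37 °C. Samples at 0, 7, 17, 30 and 60 min quenched with cold methanol and analysed by LC-MS/MS. Half-life, Cl_int and MF% derived as previously described.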

[2] = Cytotoxicity against human L02 cells assessed as cell viability measured for 48 hrs by CCK-8 assay; format: toxicity, cell-based
In short: (§2)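 Cells seeded at 1 × 10⁴ per well and grown for 48 h. Then exposed to test articles at 1–200 μM for another 48 h (n = 6). Viability by CCK-8 added for 2 h, absorbance read at 450 nm. CC50 calculated and reported as the mean.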

[3] = test system: Staphylococcus epidermidis; assay: Antibacterial activity against methicillin-sensitive Staphylococcus epidermidis strains 15 1 to 4 assessed as reduction in bacterial growth incubated for 18 to 20 hrs by CLSI based microdilution method; format: functional; settings: time 18-20 hrs
In short: (§3)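 Broth microdilution per CLSI. Compounds dissolved in DMSO (levofloxacin and meropenem in water) as 64 μg/mL stock, then serial twofold dilutions in broth giving 64 to 0.008 μg/mL. […] Clinical isolates tested as several strains per group; racemic GP-1 served as positive control; values given as MIC ranges.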

Escherichia coli [4] = assay: Antibacterial activity against multidrug resistant wild type Escherichia coli NCTC 13353 assessed as reduction in bacterial growth incubated for 18 to 20 hrs by CLSI based microdilution method; format: functional; settings: time 18-20 hrs; in short: as §3
Staphylococcus aureus = assay: Antibacterial activity against methicillin-sensitive Staphylococcus aureus strains 15 1 to 4 assessed as reduction in bacterial growth incubated for 18 to 20 hrs by CLSI based microdilution method; format: functional; settings: time 18-20 hrs; in short: as §3
[5] = AUC (0 to infinity) in Sprague-Dawley rat at 4 mg/kg, iv measured upto 24 hrs by LC-MS/MS analysis; format: ADME, organism-based; parameters: time < 24 hrs, dose 4 mg/kg, route iv; settings: in vivo
In short: (§4)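 Male Sprague-Dawley rats, n = 3 per group, single intravenous dose. For 4 mg/kg: 180–280 g rats, vehicle 5% DMSO + 5% EtOH + 40% PEG300 + 50% saline, blood from the retrobulbar vein at 0.05–24 h. For 5 and 20 mg/kg: 180–300 g rats, vehicle 5% DMSO + 5% solutol + 90% saline, sampled at 0.083–24 h. Plasma quantified by LC/MS/MS. Parameters from mean plasma concentration by noncompartmental analysis; values are mean ± standard deviation.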

[6] = Cytotoxicity against human HEK293 cells assessed as cell viability measured for 48 hrs by CCK-8 assay; format: toxicity, cell-based; in short: as §2
[7] = Metabolic stability in rat liver microsome assessed as metabolic bioavailability at 0.1 uM in presence of NADPH incubated upto 60 mins by LC-MS/MS analysis; format: ADME; settings: liver microsomes; in short: as §1
[8] = Drug metabolism in Spargue-Dawley rat liver microsomes assessed as formation of M5 metabolite incubated upto 60 mins by UHPLC-MS/MS analysis; format: ADME, Microsome; settings: 1 h
In short: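 Male SD rat liver microsomes at 1 mg protein/mL with 2 mM NADP and 5 mM MgCl₂ in 100 mM potassium phosphate, pH 7.4. Compound preincubated 5 min at 37 °C. Samples at 0, 30 and 60 min quenched with cold acetonitrile containing 0.1% formic acid, then analysed by UHPLC-MS/MS. Relative peak areas from extracted ion chromatograms at 60 min.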

[9] = target: Voltage-gated inwardly rectifying potassium channel KCNH2 (Homo sapiens, UniProt Q12809); assay: Inhibition of hERG potassium channel assessed as […] at -80 mV holding potential incubated for 120 seconds by whole cell-automated voltage clamp analysis assay; format: toxicity
In short: (§5)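 Automated whole-cell patch clamp, holding potential −80 mV. Voltage protocol applied every 20 s. Baseline set with external solution containing 0.1% DMSO and stabilised 3 min. Compound applied until steady state, at least 3 min, then washout. Maximum tested concentration 40 μM, or 3 μM for cisapride as positive control.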

Escherichia coli [10] = assay: Antibacterial activity against multidrug resistant wild type Escherichia coli ATCC BAA-2340 assessed as reduction in bacterial growth incubated for 18 to 20 hrs by CLSI based microdilution method; format: functional; settings: time 18-20 hrs; in short: as §3
[11] = MRT in Sprague-Dawley rat at 4 mg/kg, iv measured upto 24 hrs by LC-MS/MS analysis; format: ADME, organism-based; settings: in vivo; in short: as §4
Klebsiella pneumoniae [12] = assay: Antibacterial activity agains wild type Klebsiella pneumoniae ATCC BAA-2470 assessed as reduction in bacterial growth incubated for 18 to 20 hrs by CLSI based microdilution method; format: functional; settings: time 18-20 hrs; in short: as §3
Klebsiella pneumoniae [13] = assay: Antibacterial activity agains wild type Klebsiella pneumoniae ATCC BAA-1705 assessed as reduction in bacterial growth incubated for 18 to 20 hrs by CLSI based microdilution method; format: functional; settings: time 18-20 hrs
In short: (§6)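 CLSI broth microdilution. Compounds in DMSO (levofloxacin and meropenem in water), serial twofold dilutions in broth, 64 to 0.008 μg/mL. […] Results reported as MIC ranges across strains.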

Pseudomonas aeruginosa [14] = assay: Antibacterial activity against IMP4-producing multidrug resistant Pseudomonas aeruginosa assessed as reduction in bacterial growth incubated for 18 to 20 hrs by CLSI based microdilution method; format: functional; settings: time 18-20 hrs; in short: as §3
Escherichia coli [15] = assay: Antibacterial activity against ESBL-producing multidrug resistant Escherichia coli assessed as reduction in bacterial growth incubated for 18 to 20 hrs by CLSI based microdilution method; format: functional; settings: time 18-20 hrs; in short: as §3
Klebsiella pneumoniae [16] = assay: Antibacterial activity against KPC2-producing multidrug resistant Klebsiella pneumoniae assessed as reduction in bacterial growth incubated for 18 to 20 hrs by CLSI based microdilution method; format: functional; settings: time 18-20 hrs; in short: as §3
[17] = Volume of distribution at the steady state in Sprague-Dawley rat at 4 mg/kg, iv measured upto 24 hrs by LC-MS/MS analysis; format: ADME, organism-based; settings: in vivo, read-out: Vdss; in short: as §4
Escherichia coli [18] = assay: Antibacterial activity against Escherichia coli ATCC 35218 strains 15 1 to 3 assessed as reduction in bacterial growth incubated for 18 to 20 hrs by CLSI based microdilution method; format: functional; settings: time 18-20 hrs; in short: as §6
[19] = Metabolic stability in human liver microsome assessed as elimination half life at 0.1 uM in presence of NADPH incubated upto 60 mins by LC-MS/MS analysis; format: ADME; settings: liver microsomes, read-out: beta t1/2; in short: as §1
Acinetobacter baumannii [20] = assay: Antibacterial activity agains OXA23-producing multidrug resistant Acinetobacter baumannii assessed as reduction in bacterial growth incubated for 18 to 20 hrs by CLSI based microdilution method; format: functional; settings: time 18-20 hrs; in short: as §3
[21] = Metabolic stability in human liver microsome assessed as metabolic bioavailability at 0.1 uM in presence of NADPH incubated upto 60 mins by LC-MS/MS analysis; format: ADME; settings: liver microsomes; in short: as §1
[22] = Metabolic stability in rat liver microsome assessed as intrinsic clearance at 0.1 uM in presence of NADPH incubated upto 60 mins by LC-MS/MS analysis; format: ADME; settings: microsomes, 1 h; in short: as §1
[23] = Elimination half life in Sprague-Dawley rat at 4 mg/kg, iv measured upto 24 hrs by LC-MS/MS analysis; format: ADME, organism-based; settings: in vivo, read-out: beta t1/2 (converted); in short: as §4
Pseudomonas aeruginosa [24] = assay: Antibacterial activity against multidrug resistant Pseudomonas aeruginosa strains 15 1 to 3 assessed as reduction in bacterial growth incubated for 18 to 20 hrs by CLSI based microdilution method; format: functional; settings: time 18-20 hrs; in short: as §3
[25] = Clearance in Sprague-Dawley rat at 4 mg/kg, iv measured upto 24 hrs by LC-MS/MS analysis; format: ADME, organism-based; settings: in vivo; in short: as §4
Acinetobacter baumannii [26] = assay: Antibacterial activity against wild type Acinetobacter baumannii NCTC 13304 assessed as reduction in bacterial growth incubated for 18 to 20 hrs by CLSI based microdilution method; format: functional; settings: time 18-20 hrs; in short: as §3
[27] = target: T1, hERG (KCNH2) potassium channel (Homo sapiens, UniProt Q12809); assay: Inhibition of hERG potassium channel assessed as maximum inhibition rate at 40 uM at -80 mV holding potential incubated for 120 seconds by whole cell-automated voltage clamp analysis assay relative to control; format: toxicity; settings: time 120 sec; in short: as §5
Pseudomonas aeruginosa [28] = assay: Antibacterial activity against wild type Pseudomonas aeruginosa ATCC 27853 assessed as reduction in bacterial growth incubated for 18 to 20 hrs by CLSI based microdilution method; format: functional; settings: time 18-20 hrs; in short: as §6
[29] = Metabolic stability in human liver microsome assessed as intrinsic clearance at 0.1 uM in presence of NADPH incubated upto 60 mins by LC-MS/MS analysis; format: ADME; settings: microsomes, 1 h; in short: as §1
Escherichia coli [30] = assay: Antibacterial activity against ESBL-producing Escherichia coli ATCC 35218 strains 15 1 to 3 assessed as reduction in bacterial growth incubated for 18 to 20 hrs by CLSI based microdilution method; format: functional; settings: time 18-20 hrs; in short: as §6
[31] = target: T1, hERG (KCNH2) potassium channel; assay: Inhibition of hERG potassium channel assessed as maximum inhibition rate at 3 uM at -80 mV holding potential incubated for 120 seconds by whole cell-automated voltage clamp analysis assay relative to control; format: toxicity; settings: time 120 sec; in short: as §5

T1 sequence (Q12809 whole entry): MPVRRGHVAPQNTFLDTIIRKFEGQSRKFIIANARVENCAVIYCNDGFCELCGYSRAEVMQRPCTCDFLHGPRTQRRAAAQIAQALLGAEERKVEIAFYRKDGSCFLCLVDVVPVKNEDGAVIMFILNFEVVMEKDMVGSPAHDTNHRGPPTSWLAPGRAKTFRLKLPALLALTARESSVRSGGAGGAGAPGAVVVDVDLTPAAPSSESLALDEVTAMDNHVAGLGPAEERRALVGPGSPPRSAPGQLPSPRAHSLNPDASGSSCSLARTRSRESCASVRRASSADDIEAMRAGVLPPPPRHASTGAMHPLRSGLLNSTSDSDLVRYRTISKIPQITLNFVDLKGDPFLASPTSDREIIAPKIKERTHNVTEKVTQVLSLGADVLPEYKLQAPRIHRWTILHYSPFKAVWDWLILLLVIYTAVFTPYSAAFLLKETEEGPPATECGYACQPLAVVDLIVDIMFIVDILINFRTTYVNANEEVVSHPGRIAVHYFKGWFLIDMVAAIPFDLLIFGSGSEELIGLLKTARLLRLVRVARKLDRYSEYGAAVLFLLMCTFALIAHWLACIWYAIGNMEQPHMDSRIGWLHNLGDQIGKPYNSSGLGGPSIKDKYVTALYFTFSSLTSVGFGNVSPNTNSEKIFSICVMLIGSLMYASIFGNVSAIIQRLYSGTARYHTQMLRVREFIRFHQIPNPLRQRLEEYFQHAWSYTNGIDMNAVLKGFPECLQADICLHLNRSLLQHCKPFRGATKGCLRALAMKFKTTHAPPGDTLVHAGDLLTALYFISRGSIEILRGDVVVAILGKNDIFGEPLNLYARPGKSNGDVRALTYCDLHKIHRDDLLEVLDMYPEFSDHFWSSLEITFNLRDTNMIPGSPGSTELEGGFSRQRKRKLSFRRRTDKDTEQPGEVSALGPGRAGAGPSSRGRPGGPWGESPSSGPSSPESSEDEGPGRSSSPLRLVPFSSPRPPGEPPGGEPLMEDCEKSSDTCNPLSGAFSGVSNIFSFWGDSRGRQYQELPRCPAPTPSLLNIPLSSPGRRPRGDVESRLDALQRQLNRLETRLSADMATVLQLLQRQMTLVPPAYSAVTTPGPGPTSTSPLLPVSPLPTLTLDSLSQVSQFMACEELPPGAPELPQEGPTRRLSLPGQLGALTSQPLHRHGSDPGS
Voltage-gated inwardly rectifying potassium channel KCNH2, sequence (Q12809 whole entry): as above

## CCC(CN)=C1CN(c2nc(Oc3cnc(C)nc3)nc3[nH]c4c(NC)cc(F)cc4c23)C1
[1]
  half-life at 0.1 µM: 0.472 h
[2]
  CC50 at 48 h: 9.74 µM
[3]
  MIC: < 0.008 µg/mL
Escherichia coli [4]
  MIC: 0.125 µg/mL (≈ 0.279 µM)
Staphylococcus aureus
  MIC: < 0.008 µg/mL
[5]
  AUC(0-inf): 776 ng·h/mL
[6]
  CC50 at 48 h: 17 µM
[7]
  Fh at 1 h, 0.1 µM: 37.4%
[8]
  Activity: 72.85%
[9]
  IC50: > 40 µM
Escherichia coli [10]
  MIC: 0.25 µg/mL (≈ 0.557 µM)
[11]
  MRT: 2.8 h
Klebsiella pneumoniae [12]
  MIC: 1 µg/mL (≈ 2.23 µM)
Klebsiella pneumoniae [13]
  MIC: 2 µg/mL (≈ 4.46 µM)
Pseudomonas aeruginosa [14]
  MIC: 2 µg/mL (≈ 4.46 µM)
Escherichia coli [15]
  MIC: 0.25 µg/mL (≈ 0.557 µM)
Klebsiella pneumoniae [16]
  MIC: 1 µg/mL (≈ 2.23 µM)
[17]
  Vd: 14.7 L/kg
Escherichia coli [18]
  MIC: < 0.008 µg/mL
[19]
  half-life at 0.1 µM: 2.45 h
Acinetobacter baumannii [20]
  MIC: 0.125 µg/mL (≈ 0.279 µM)
[21]
  Fh at 1 h, 0.1 µM: 57.8%
[22]
  CLH: 74.3 mL/min/g
[23]
  half-life: 3.7 h
Pseudomonas aeruginosa [24]
  MIC: 0.5 µg/mL (≈ 1.11 µM)
[25]
  clearance: 86.7 mL/min/kg
Acinetobacter baumannii [26]
  MIC: 0.125 µg/mL (≈ 0.279 µM)
[27]
  inhibition at 2 min, 40 µM: 41.1%
Pseudomonas aeruginosa [28]
  MIC: 1 µg/mL (≈ 2.23 µM)
[29]
  CLH: 14.3 mL/min/g
Escherichia coli [30]
  MIC: < 0.008 µg/mL

## COc1cc(N)c(Cl)cc1C(=O)NC1CCN(CCCOc2ccc(F)cc2)CC1OC (configuration not stated) [CISAPRIDE MONOHYDRATE]
[31]
  inhibition at 2 min, 3 µM: 97.7%
